# Screening results deposited in PubChem BioAssay by The Scripps Research Institute Molecular Screening Center.
# Most compounds without a hit are left out; they make up all but 0.58% or so of the library.
# TRPML3 ag: human TRPML3 channel agonists, primary screen, cell-based, HEK293 TRPML3-YFP, Fluo-8 calcium fluorescence, 3 µM; Mucolipin-3 (Homo sapiens), Q8TDD5; 100% = the carbachol control signal; activation, % at 3 µM; 0.29% of 220,000 active; AID 1448, 2008;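 active = activation above its plate's cutoff, the mean activation of the plate's test wells plus 3 SD, cut at about 12% in these data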;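 note: 0% = DMSO only wells and 100% = carbachol wells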
#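 Material: HEK293 cells stably carrying human TRPML3-YFP; compound dosing: single dose, 3 µM final nominal compound, 0.3% DMSO final; incubation: 1-h 37 °C dye load, 5-s basal, 120-s post-compound reads; technique: Fluo-8 intracellular calcium fluorescence, excitation 470-495 nm, emission 515-575 nm; read-out basis: percent activation from peak-to-basal fluorescence ratio, scaled between DMSO and carbachol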
# V1aR counter: agonists of human V1a receptor, primary screen, counter-screen for OXTR agonist project, fluorescence, CHO-V1R cells | Vasopressin V1a receptor (Homo sapiens), P37288 | Fluo-8 calcium fluorescence, agonist mode; 0% DMSO, 100% 3 nM vasopressin | activation, % at 3 µM | 0.25% of 320,000 active | AID 2797, 2010;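 active = activation above the mean activation of all tested compounds plus 3 SD, per screening run, cut at about 20% in these data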;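 note: signal is peak over basal fluorescence ratio across a 100 second FLIPR read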
# zfTRPN1 agonist: zebrafish TRPN1 channel agonists, primary screen, cell-based, HEK293, calcium fluorescence. transient receptor potential cation channel N1 (TRPN1/NompC), Danio rerio. HEK293 zebrafish TRPN1-YFP, Fluo-8 calcium fluorescence; 100% = response to 87 µM carbachol. activation, % at 3 µM. 0.18% of 220,000 active. AID 1424, 2008;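 active = activation above its plate's cutoff, the mean activation of test wells on that plate plus 3 SD, cut at about 19% in these data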;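 note: 0% = DMSO alone and 100% = 87 µM carbachol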
#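 Material – zebrafish TRPN1-YFP in HEK293 cells · Doses – 3 µM single point · Schedule – dye 1 h 37 °C plus 30 min RT · Signal – Fluo-8 calcium fluorescence, excitation 470-495 nm, emission 515-575 nm · Read-out – % activation versus carbachol response · Control set – carbachol high, DMSO low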
# OXTR potentiate: human OXTR potentiators, primary screen, fluorescence, CHO-OTR cells, Fluo-8 calcium. Fluo-8 calcium fluorescence, potentiator mode; 0% = oxytocin EC15, 100% = EC100. activation, % at 3 µM. AID 2445, 2010. 0.061% of 320,000 active;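 active = activation above that plate's cutoff, the mean activation of tested compounds plus 3 SD, cut at about 6.6% in these data, passing the limit was not always enough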;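 note: 100% uses oxytocin at 75 nM as the full agonist control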
# Target sequence (P30559 whole entry, looked up): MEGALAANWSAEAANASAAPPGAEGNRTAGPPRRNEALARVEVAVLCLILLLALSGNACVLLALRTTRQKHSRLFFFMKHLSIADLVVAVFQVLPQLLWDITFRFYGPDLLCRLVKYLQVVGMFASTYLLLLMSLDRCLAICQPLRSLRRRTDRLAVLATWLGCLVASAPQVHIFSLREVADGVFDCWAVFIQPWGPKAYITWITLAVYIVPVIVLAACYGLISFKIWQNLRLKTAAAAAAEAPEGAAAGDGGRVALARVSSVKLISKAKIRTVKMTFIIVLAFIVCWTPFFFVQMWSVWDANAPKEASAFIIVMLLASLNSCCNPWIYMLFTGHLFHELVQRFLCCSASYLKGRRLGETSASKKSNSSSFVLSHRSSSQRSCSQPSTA
#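 Assay system: CHO cell line stably expressing human OTR | Also added: Oxytocin at about EC15, sub-maximal agonist stimulus | Times: Compound 6 min at room temperature before oxytocin, 100 s read | Measured by: Fluo-8 intracellular calcium fluorescence, ex 470-495, em 515-575 nm | Controls: EC15 oxytocin alone as 0%, 75 nM oxytocin as 100%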
# OXTR ag: human OXTR agonists, primary screen, fluorescence, CHO-OTR cells, Fluo-8 calcium; Oxytocin receptor (Homo sapiens), P30559; Fluo-8 calcium fluorescence; normalized: DMSO 0%, oxytocin 100%; activation, % at 3 µM; 0.32% of 320,000 active;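 active = activation above the mean of all tested compounds plus 3 SD, cutoff set per screening run, cut at about 20% in these data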;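 note: peak over basal fluorescence ratio from a 100 s FLIPR kinetic read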
# TRPN1 counter: zebrafish TRPN1 channel agonists, counter-screen for TRPML3 agonist project, cell-based, HEK293 TRPN1-YFP, Fluo-8 calcium. Fluo-8 calcium fluorescence; scaled: carbachol wells 100%, DMSO wells 0%. 10% of 310 active. activation, % at 3 µM. shares compounds with TRPML3 ag;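 active = mean activation over replicates above a set limit taken from the earlier TRPN1 channel primary screen, cut at about 19% in these data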;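 note: 100% = carbachol and 0% = 0.3% DMSO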
# TRPML3 ag conf: human TRPML3 channel agonists, confirmation, cell-based, HEK293 TRPML3-YFP, Fluo-8 calcium, triplicate. 80% of 310 active. AID 1526, 2009. Fluo-8 calcium fluorescence; 100% set by carbachol, 0% by DMSO. activation, % at 3 µM. shares compounds with TRPML3 ag;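 active = activation above a set limit derived from the earlier primary screen, cut at about 12% in these data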
# * = called active by the depositor; x = no result given.
SMILES,TRPML3 ag,V1aR counter,zfTRPN1 agonist,OXTR potentiate,OXTR ag,TRPN1 counter,TRPML3 ag conf
Cc1cccc(CC2CC(=O)N(C3CCCCC3)C2=O)c1 (stereo unspecified),12.9*,-1.2,-0.3,2.3,-1.1,-1.2,65.7*
O=S(=O)(Nc1ccccc1N1CCCCC1)c1ccc(Cl)s1,139.3*,-1.9,-2.9,-0.6,-1.2,-1.7,109.5*
CN(C)c1ccc(C(=O)/C=C/c2ccc(Br)cc2)cc1,0.3,0.0,-0.1,-8.9,-0.9,x,x
COc1ccc(/C(N)=N/OC(=O)CN(C)S(=O)(=O)c2ccccc2)cc1,105.9*,x,3.7,x,x,2.5,40.5*
C=CCn1c(SCCC)nc(O)cc1=O,27.7*,69.7*,1.3,-11.6,47.6*,1.5,0.0
CCC1CCCCN1S(=O)(=O)c1ccc(S(=O)(=O)N(Cc2cccs2)C2CC2)cc1 (stereo unspecified),94.7*,2.2,8.4,-11.3,2.4,13.9,112.2*
C=CCN1C(=O)/C(=C/c2ccc(OC(C)=O)c(OCC)c2[N+](=O)[O-])SC1=S,12.2*,x,18.5,x,x,19.2*,7.0
N=C1SCC(=O)N1c1ncc(Cc2ccccc2Cl)s1,137.4*,x,2.6,x,x,5.0,169.9*
O=C(Nc1nc(-c2ccc3ccccc3c2)cs1)C1CCN(S(=O)(=O)c2cccs2)CC1,19.0*,0.3,-0.3,-5.2,-0.8,3.0,52.0*
CC1(C)CC(=O)N(c2cc(Cl)ccc2Cl)C(=O)C1,x,1.1,x,-5.5,0.7,x,x
Cc1cc(C)c(N2CCN(S(=O)(=O)N3CCCCCC3)CC2)c(C)c1,66.8*,0.8,1.7,-19.1,0.6,44.6*,165.2*
CCC1CCCCN1S(=O)(=O)c1ccc(S(=O)(=O)N(Cc2ccccn2)CC2CCCO2)cc1 (stereo unspecified),28.4*,1.1,0.0,-8.3,1.5,2.2,95.6*
CC12CCC(C(=O)N(CSC(=S)N/N=C\c3ccccc3Cl)C1=O)C2(C)C (stereo unspecified),38.4*,0.5,-0.6,-10.9,-1.8,-1.1,-0.2
CC(C)c1ccc(S(=O)(=O)N2CCCCC2)cc1,14.6*,-1.1,-0.1,-2.2,-0.7,-0.7,14.6*
COc1ccc(C(C(=O)NC2CCCC2)N(Cc2ccccc2)C(=O)c2nsc(Cl)c2Cl)cc1 (stereo unspecified),17.0*,1.7,-1.5,-8.4,-0.2,-0.3,24.5*
C=CCn1c(SCC(=O)O)nc2sc(CC)cc2c1=O,1.5,0.9,1.9,2.8,1.3,x,x
COc1cc(S(=O)(=O)N2CCN(C)CC2)ccc1Cl,0.1,1.2,-0.5,4.5,0.0,x,x
COc1ccc(/C=C2/SC(=O)NC2=O)cc1,0.4,0.7,1.4,1.6,-0.2,x,x
Cc1cc(-c2ccccc2C(=O)O)on1,0.6,0.3,0.0,-13.5,0.5,x,x
Cc1ccc(-n2nc3c(=O)n(CCCC(=O)NCc4ccccc4Cl)nc(C)c3c2C)cc1,x,5.1,x,-8.3,1.2,x,x
COc1ccc(N2C(=O)C(F)(F)C2c2ccccc2F)cc1 (stereo unspecified),21.4*,x,-2.8,x,x,-2.1,33.7*
CC1=C(C)/C(=N\OS(=O)(=O)c2ccc(C)cc2)C=CC1=O,13.9*,1.9,8.0,-10.3,9.2,8.9,14.3*
Cc1onc(-c2ccccc2)c1C(=O)NCCSCc1ccco1,x,-0.1,x,4.5,-1.1,x,x
CCOc1ccc(NS(=O)(=O)c2ccc(C(=O)NCc3ccncc3)cc2)cc1,x,7.8,x,-14.1,7.3,x,x
COc1ccc(C2C(C(=O)c3ccco3)=C(O)C(=O)N2c2nnc(C)s2)cc1 (stereo unspecified),1.2,3.8,2.9,3.0,2.6,x,x
SMILES,TRPML3 ag,V1aR counter,zfTRPN1 agonist,OXTR potentiate,OXTR ag,TRPN1 counter,TRPML3 ag conf
O=C1C=C(NNC(=O)c2ccncc2)CC(c2ccccc2)C1 (stereo unspecified),18.7*,11.7,17.8,-13.7,7.0,0.8,0.1
COc1ccccc1C1CN=NC12CCCc1ccccc1C2=O (stereo unspecified),24.1*,-0.7,-1.5,-7.4,-2.0,-0.1,91.1*
CCC(C(=O)Nc1cc(C)nn1-c1nc(C)cc(C)n1)c1ccccc1 (stereo unspecified),23.3*,0.6,2.2,-10.6,-1.1,1.9,22.6*
COc1ccc(S(=O)(=O)NC2CCCC2)c(Cl)c1Cl,34.5*,-1.4,-1.7,2.4,-1.7,-2.1,47.8*
CC(=O)Nc1cccc(OC(=O)c2ccoc2C)c1,13.2*,0.1,0.1,-13.4,-0.6,1.5,4.3
CCCC(=O)Nc1ccc(C2C(=O)c3ccccc3C2=O)cc1,x,1.0,x,1.9,0.6,x,x
Cc1ccc(NC(=O)CCNS(=O)(=O)c2ccc(OC(F)(F)F)cc2)c(O)c1,x,3.5,x,-7.2,0.5,x,x
O=C(CSc1ccc(-c2cccs2)nn1)NCCc1ccccc1,0.0,-0.1,-1.0,-1.8,-1.7,x,x
CCOC(=O)c1nc(C)n(-c2ccc([N+](=O)[O-])cc2)n1,0.7,0.9,-0.1,-3.4,0.2,x,x
Cc1onc(-c2ccccc2)c1C(=O)Nc1nnc(C(C)C)s1,x,0.3,x,-1.4,-0.5,x,x
COc1cc(OC)cc(C(=O)OCC(=O)NCCCc2ccccc2)c1,x,-0.1,x,-8.5,-1.6,x,x
COc1ccccc1N(CC(=O)N1CCCC1)S(=O)(=O)c1cc([N+](=O)[O-])ccc1Cl,x,0.5,x,-8.5,0.5,x,x
O=C(c1ccc(Cl)cc1)N(Cc1ccc(Br)cc1)N1C(=O)CCC1=O,0.9,1.6,1.1,-6.5,1.9,x,x
CC12CCC(C(=O)N(CSC(=S)N/N=C\c3ccccc3)C1=O)C2(C)C (stereo unspecified),43.3*,-1.0,0.4,-16.1,-1.7,-0.5,1.7
Oc1c(Cl)cc(Cl)cc1CNn1cnnc1,0.3,0.0,0.1,-13.3,-0.3,x,x
